In ChEMBL document CHEMBL2177030:
Calls of active or inactive are those of the source. The rule behind the calls is not given here.

Experiments:
[1] = target: T1, Cutinase 1 (Fusarium vanettenii) (UniProt P00590); test: Inhibition of Fusarium solani pisi cutinase assessed as half inactivation time pre-incubated with enzyme before substrate addition by pH-stat technique
T1 sequence (whole entry): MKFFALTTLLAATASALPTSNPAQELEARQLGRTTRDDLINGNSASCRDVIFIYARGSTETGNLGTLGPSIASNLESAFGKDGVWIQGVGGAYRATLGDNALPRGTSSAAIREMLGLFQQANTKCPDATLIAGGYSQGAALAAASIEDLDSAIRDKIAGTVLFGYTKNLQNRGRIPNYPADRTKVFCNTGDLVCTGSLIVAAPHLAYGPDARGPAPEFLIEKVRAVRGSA
Procedure, shortened: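 Cutinase was preincubated at 25 °C with inhibitor at xI 4 in 2 mM NaTDC for 1 h. Residual activity was sampled at intervals by pH-stat at 37 °C on TC4 emulsion in 2.5 mM Tris-HCl pH 8.0, 150 mM NaCl, 0.25 mM NaTDC. t1/2 was taken from the time course. Runs were done at least in duplicate.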

[2] = target: T2, Pancreatic lipase-related protein 2 (Cavia porcellus) (UniProt P81139); test: Inhibition of guinea pig recombinant PLRP2 expressed in Aspergillus oryzae at 200 molar excess compound concentration pre-incubated for 2 hrs with enzyme before substrate addition by pH-stat technique
T2 sequence (whole entry): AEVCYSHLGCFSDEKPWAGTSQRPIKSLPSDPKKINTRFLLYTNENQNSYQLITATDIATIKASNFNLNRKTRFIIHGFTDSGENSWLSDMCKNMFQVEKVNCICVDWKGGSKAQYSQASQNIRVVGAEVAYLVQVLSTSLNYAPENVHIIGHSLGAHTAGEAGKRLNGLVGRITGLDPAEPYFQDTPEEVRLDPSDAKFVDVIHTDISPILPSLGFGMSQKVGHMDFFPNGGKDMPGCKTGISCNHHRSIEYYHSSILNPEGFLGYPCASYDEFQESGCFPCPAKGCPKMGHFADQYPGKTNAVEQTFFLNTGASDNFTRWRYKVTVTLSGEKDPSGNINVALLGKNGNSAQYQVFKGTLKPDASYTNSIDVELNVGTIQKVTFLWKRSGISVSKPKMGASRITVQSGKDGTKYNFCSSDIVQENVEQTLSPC

[3] = target: T1, Cutinase 1 (Fusarium vanettenii); test: Inhibition of Fusarium solani pisi cutinase assessed as residual enzyme activity pre-incubated for 30 mins with enzyme before substrate addition by pH-stat technique
Procedure, shortened: (§1)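 Cutinase was preincubated for 30 min at 25 °C in 2 mM NaTDC, substrate absent, at inhibitor molar excess xI 2, 4, 20, 40 or 100. Residual activity was measured by pH-stat at 37 °C on TC4 emulsion at pH 8.0 with 0.25 mM NaTDC. xI50 is the molar excess giving 50% activity. Isopropanol controls were run. At least duplicate.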

[4] = target: T3, Pancreatic triacylglycerol lipase (Homo sapiens) (UniProt P16233); test: Inhibition of human recombinant pancreatic lipase expressed in Pichia pastoris at 200 molar excess compound concentration pre-incubated for 2 hrs with enzyme before substrate addition by pH-stat technique
T3 sequence (whole entry): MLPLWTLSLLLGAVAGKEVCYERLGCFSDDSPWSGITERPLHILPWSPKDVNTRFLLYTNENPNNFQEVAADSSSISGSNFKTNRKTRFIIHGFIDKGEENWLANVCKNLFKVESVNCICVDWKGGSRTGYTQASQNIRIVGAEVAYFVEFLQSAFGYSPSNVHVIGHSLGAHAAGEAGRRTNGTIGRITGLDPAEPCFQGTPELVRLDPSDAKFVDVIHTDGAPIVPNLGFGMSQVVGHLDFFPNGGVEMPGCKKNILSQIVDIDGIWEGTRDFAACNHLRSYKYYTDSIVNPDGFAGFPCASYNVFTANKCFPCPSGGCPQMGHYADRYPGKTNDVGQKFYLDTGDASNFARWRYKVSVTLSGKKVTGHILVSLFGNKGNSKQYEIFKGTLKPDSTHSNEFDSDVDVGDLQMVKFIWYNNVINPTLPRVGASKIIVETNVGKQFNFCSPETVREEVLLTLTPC

[5] = target: T4, Gastric triacylglycerol lipase (Canis lupus familiaris) (UniProt P80035); test: Inhibition of dog recombinant gastric lipase expressed in transgenic maize at 200 molar excess compound concentration pre-incubated for 2 hrs with enzyme before substrate addition by pH-stat technique; assay type: single protein; settings: Stomach
T4 sequence (whole entry): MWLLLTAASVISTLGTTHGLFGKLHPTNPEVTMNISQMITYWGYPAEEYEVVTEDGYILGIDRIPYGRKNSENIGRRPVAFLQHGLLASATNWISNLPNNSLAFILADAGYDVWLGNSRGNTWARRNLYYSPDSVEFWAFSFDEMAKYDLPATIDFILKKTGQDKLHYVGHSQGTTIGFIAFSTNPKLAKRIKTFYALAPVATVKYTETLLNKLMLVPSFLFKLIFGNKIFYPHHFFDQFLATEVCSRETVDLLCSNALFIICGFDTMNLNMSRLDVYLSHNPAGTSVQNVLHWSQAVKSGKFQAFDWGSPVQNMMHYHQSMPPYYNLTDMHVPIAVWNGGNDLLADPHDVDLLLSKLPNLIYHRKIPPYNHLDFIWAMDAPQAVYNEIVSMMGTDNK

[6] = test system: Mycobacterium tuberculosis; test: Inhibition of Mycobacterium tuberculosis LipY at 40 molar excess compound concentration pre-incubated for 30 mins with enzyme before substrate addition by pH-stat technique
[7] = target: Monoacylglycerol lipase (Mycobacterium tuberculosis H37Rv) (UniProt O07427); test: Inhibition of Mycobacterium tuberculosis Rv0183 pre-incubated for 30 mins with enzyme before substrate addition by pH-stat technique
Chain of Monoacylglycerol lipase (Mycobacterium tuberculosis H37Rv) (O07427 whole entry): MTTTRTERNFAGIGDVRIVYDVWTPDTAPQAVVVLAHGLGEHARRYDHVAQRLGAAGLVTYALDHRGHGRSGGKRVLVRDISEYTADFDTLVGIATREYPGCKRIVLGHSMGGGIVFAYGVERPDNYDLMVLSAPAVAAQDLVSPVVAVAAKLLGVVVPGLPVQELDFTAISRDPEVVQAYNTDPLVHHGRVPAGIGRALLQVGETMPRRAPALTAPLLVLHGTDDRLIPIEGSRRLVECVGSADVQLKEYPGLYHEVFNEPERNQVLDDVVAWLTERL
Procedure, shortened: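 Rv0183 was preincubated 30 min at 25 °C without NaTDC at inhibitor molar excess 2, 4, 20, 40 or 100. Residual monoglyceride lipase activity was measured by pH-stat at 37 °C with MC18 emulsion, pH 8.0, 3 mM NaTDC. xI50 was read from the residual-activity curve. Solvent controls were run. At least duplicate.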

[8] = target: T1, Cutinase 1 (Fusarium vanettenii); test: Inhibition of Fusarium solani pisi cutinase pre-incubated for 30 mins with enzyme before substrate addition by pH-stat technique; procedure, shortened: as §1

CO[P@]1(=O)OC[C@H]2COC(=O)C2=C(C)O1 (racemic)
T1/2 [1]: 10.8 s | inhibition [2]: inactive | Activity [3]: 6% | inhibition [4]: inactive | inhibition [5]: inactive | inhibition [6]: 14% | XI50 [7]: 5.22 molar excess | XI50 [8]: 0.96 molar excess
